Screening data (PubChem BioAssay)
Most compounds without a hit are left out; they make up all but 4.8% or so of the library.
SKKanGAS inh: blocks kanamycin growth of S. pyogenes SKKanGAS strain. BacTiter-Glo, 6 h. AID 1662. 1.3% of 300,000 active. inhibition, % at 7.5 µM;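 active = mean replicate score, as percent of positive control median, at least 50; inconclusive = mean below 50 but one replicate at or above 50; inactive = mean and every replicate below 50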;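 also: strain carries kanamycin resistance gene driven by streptokinase promoter and grows in 40 µg/ml kanamycin; loss of luminescence reflects streptokinase promoter inhibition or plain growth inhibition; 0% = median of DMSO wells and 100% = positive control at its reference dose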
CHOP UPR activ: activators of apoptotic arm of unfolded protein response (CHOP); activation, % at 10 µM; CHO-CHOP luciferase reporter, UPR activation, luminescence; percent of tunicamycin response over DMSO baseline; AID 449763; 0.34% of 330,000 active;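 active = at 10 µM dose, activation of 40% or more, normalized to positive control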;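 also: 100% = tunicamycin at 10 µg/mL and 0% = DMSO alone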
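System: CHO CHOP reporter cells. Amount: 500 cells per well. Buffer or medium: F12 medium, 10% FBS. Compound dosing: one dose, 10 µM in 0.5% DMSO. Incubation: 6 h compound exposure at 37 °C after overnight seeding. Technique: Steady-Glo luciferase luminescence. Benchmarks: tunicamycin and DMSO controls.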
Beta cell apopt: beta cell apoptosis inhibition; INS-1E cytokine-induced death, ATP luminescence, 48 h; percent of positive-control rescue, neutral wells zero; protection from apoptosis, % (no concentration beside the values); 0.8% of 300,000 active;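 active = Every replicate reaches about 75%, or at least half do and their mean reaches it too, limit read from the data; inconclusive = At least half of replicates reach the limit but their mean does not; inactive = Under half of replicates reach the limit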;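 also: 0% = cytokine-treated negative control wells and 100% = positive control rescue; higher means more ATP so stronger rescue from cytokine killing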
XBP1 UPR activ: activators of adaptive arm of unfolded protein response (XBP1); 0.33% of 330,000 active; AID 463104; CHO-XBP1 luciferase reporter, IRE1-XBP1 UPR activation, luminescence; percent of tunicamycin response, DMSO as zero; activation, % at 20 µM;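 active = versus positive control, 20 µM dose yields 30% or more activation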;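 also: 100% = tunicamycin at 10 µg/mL and 0% = DMSO only wells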
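Assay system: IRE1-XBP1 luciferase reporter CHO line. Input: 1000 cells/well. Buffer or medium: F12 with 10% serum. Doses: 20 µM, 1% DMSO. Times: overnight seeding at 37 °C, 6 h compound treatment at 37 °C. Technique: Steady-Glo luciferase glow luminescence, 10 min after reagent addition.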
Mdm2-MdmX inh: disrupts the human Mdm2-MdmX interaction; SaOS-2 split-luciferase Mdm2/MdmX complementation, luminescence; inhibition, % at 8 µM; 3% of 330,000 active; AID 485346;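 active = inhibition of at least 50% at 8 µM in the primary screen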
CSC inhib: blocks cancer stem cells; AID 2717; 1.1% of 300,000 active; inhibition, % at 7.5 µM; cancer stem cell-like cells viability, luminescence; in the data active = inhibition above about 75%; inconclusive = no clear call, values can overlap the other calls; tested in HMLE shEcad cells
Mdm2-MdmX conf: human Mdm2/MdmX binding inhibition, confirmed. shares compounds with Mdm2-MdmX inh. luminescent assay. inhibition, % at 8 µM. 55% of 10,000 active; in the data active = inhibition above about 40%
FLuc counter: counter-screen for Mdm2/MdmX inhibitors: full-length luciferase | shares compounds with Mdm2-MdmX inh | SaOS-2 full-length luciferase counterscreen, luminescence | inhibition, % at 8 µM | 77% of 6,200 active;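 active = mean inhibition at 8 µM reaching about 37%, which flags the compound as non-specific, limit read from the data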;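 also: p53-null SaOS-2 cells with luciferase driven by a doxycycline-inducible promoter; compound on cells about two nights before reading with doxycycline added after day one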
Numbers without * were called inactive; ? = inconclusive; . = not tested or not shown.

SMILES	SKKanGAS inh	CHOP UPR activ	Beta cell apopt	XBP1 UPR activ	Mdm2-MdmX inh	CSC inhib	Mdm2-MdmX conf	FLuc counter
CN(C)CCNC(=O)C(=O)Nc1ccc2c(c1)N(S(=O)(=O)c1cccs1)CCC2	2	-1	1	1	51*	22	72*	62*
CC1Cc2cc(S(=O)(=O)N3CCN(c4ccccc4F)CC3)ccc2N1C(=O)C1CC1 (stereo not drawn)	3	2	13	-7	19	14	.	.
NC(=O)[C@@H]1CC2(CC(c3cccc(NC(=O)CC(c4ccccc4)c4ccccc4)c3)=NO2)CN1C(=O)c1ccc(Cl)cc1 (stereo partly drawn)	42	-2	3	0	52*	37	33	.
NC(=O)[C@H]1CC2(CC(c3cccc(NC(=O)COc4ccc(Cl)cc4)c3)=NO2)CN1C(=O)C(c1ccccc1)c1ccccc1 (stereo partly drawn)	36	19	22	7	60*	35	14	.
NC(=O)c1ccc(Cn2c(C(=O)c3cc(Cl)c(N)c(Cl)c3)c3ccccc3[n+]2[O-])cc1	.	-1	8	5	53*	47	52*	65*
O=C(CCl)N1CCN(S(=O)(=O)c2ccc3c(c2)CCC3)CC1	.	-7	-6	-8	64*	.	7	.
O=C(NCc1ccco1)c1cc(-c2ccccc2)nc2ccccc12	-14	0	4	-5	15	-5	.	.
NC(=O)c1nc(-c2cccs2)nc2c1[nH]c(=O)n2-c1ccc(F)cc1	-11	-1	42	2	100*	18	67*	81*
COCc1cc(CN2CCN(C)CC2)c(O)c2ncccc12	9	5	24	5	7	25	.	.
CCCCCCSc1ccc(-c2nc3cc(C)ccn3c2NC2CCCCC2)cc1	.	0	6	-5	51*	52	-2	.
Nc1c(Cl)ncnc1N/N=C/c1cccnc1	-1	1	.	-3	-10	4	.	.
O=[N+]([O-])c1ccc(/C=N/Nc2cc(Cl)nc(-c3ccccc3)n2)cc1	3	5	11	9	31	-5	.	.
CCOC(=O)c1ccc(Nc2nc(N)c3cc(OC)c(OC)cc3n2)cc1	-6	22	16	15	85*	15	83*	49*
O=C(NCc1ccccn1)NC12CC3CC(CC(C3)C1)C2	3	3	2	5	-5	-20	.	.
Cc1cc(/C=C2\SC(=S)N(C)C2=O)c(C)n1-c1cccc(O)c1	91*	-6	-1	-5	78*	?	79*	98*
CCS(=O)(=O)N1Cc2ccccc2CC1C(=O)Nc1nc2ccccc2s1 (stereo not drawn)	7	0	-1	-2	59*	-2	70*	162*
COc1ccc(-c2nc3ccccn3c2NC2CCCCC2)cc1SC1CCCCC1	83*	1	.	-1	70*	-29	28	.
CC(C)(C)NC(=O)C[C@H]1C[C@H](C(=O)N2CCCCC2)[C@@]2(CCc3ccccc3)c3[nH]c4ccc(Cl)cc4c3CCN2C1=O	.	1	.	5	52*	.	32	73*
c1ccc2c(c1)ncn2-c1ccc(-c2ccnc(-c3ccncc3)n2)cc1	5	-1	-2	1	53*	2	16	.
COC(=O)Cc1ccc(NC(=O)c2ccc(C(C)(C)C)cc2)cc1	3	-4	.	-3	66*	32	55*	29
Nc1nccc(-c2ccc(-n3cnc4ccccc43)cc2)n1	-4	5	-11	2	70*	.	56*	22
COc1ccc(C2CC(c3cccc(C(F)(F)F)c3)=NN2c2ccc(S(N)(=O)=O)cc2)cc1 (stereo not drawn)	.	3	.	6	87*	.	30	.
COc1ccc(-c2nnc3n2N=C(C)CS3)cc1	-2	-1	3	1	16	-16	.	.
CCCCCCN(C(=O)CCl)c1ccccc1	-4	16	32	-10	98*	12	92*	22
CC1=CC(C)(C)Nc2ccc(OC(=O)CCN3C(=O)c4ccccc4C3=O)cc21	-4	-5	-4	-7	101*	8	35	.
SMILES	SKKanGAS inh	CHOP UPR activ	Beta cell apopt	XBP1 UPR activ	Mdm2-MdmX inh	CSC inhib	Mdm2-MdmX conf	FLuc counter
CCC(=O)Nc1nnc(SCC(=O)NCC2CCCO2)s1 (stereo not drawn)	18	-2	-2	1	-2	2	.	.
O=C(Nc1ccccc1N1CCN(c2ccc(F)cc2)CC1)C12CC3CC(CC(C3)C1)C2	13	0	10	-1	9	14	.	.
O=C(O)CCN1C(=O)/C(=C/c2cn(-c3ccccc3)nc2-c2cccs2)SC1=S	.	-1	.	-2	10	.	.	.
C#CCOCCOCCOCCNc1nc(N2CCN(C(=O)CCCCCCCCCCNC(=O)Cn3cc(C[C@@H](C)O)nn3)CC2)nc(N2CCN(C(=O)CCCCCCCCCCNC(=O)[C@H](CCCN=C(N)N)n3cc(C[C@@H](C)CC)nn3)CC2)n1	31	1	61	4	9	-14	.	.
CCCCn1c(N)c(N(CC(C)C)C(=O)c2c(-c3ccccc3)noc2C)c(=O)[nH]c1=O	.	0	-9	1	-16	.	.	.
Cc1ccc(-n2nc(C)c(NC(=O)CCl)c2C)cc1	-2	3	5	-3	85*	6	43*	71*
CCOc1ccccc1C1CC(=O)Nc2cc(OC)c(OC)c(OC)c21 (stereo not drawn)	-2	-2	2	-2	44	8	.	.
CCN1CCN(C(=O)Cn2nc(C)c3sc4ccccc4c3c2=O)CC1	-4	0	.	-6	26	-13	.	.
COc1ccccc1C(=O)COC(=O)CNS(=O)(=O)c1ccc(C)c(C)c1	-3	1	-8	-3	29	-13	.	.
CC(Sc1ccccc1)C(=O)N1CCN(S(=O)(=O)c2ccccc2F)CC1 (stereo not drawn)	1	1	-4	-4	15	-3	.	.
O=c1c2[nH]c3ccccc3c2ncn1CCC1=CCCCC1	-3	0	-3	0	-25	11	.	.
Cc1cc(N2CCN(Cc3ccccc3)CC2)n2nc(C)c(-c3ccccc3)c2n1	2	1	1	-1	-3	65	.	.
Cc1csc(CNc2ncnc3ccc(-c4cccnc4)cc23)c1	.	3	1	-2	12	.	.	.
CCOc1ccc(NS(=O)(=O)c2ccc(C(=O)NCC(c3ccc(OC)cc3)N3CCCC3)cc2)cc1 (stereo not drawn)	-7	-1	1	-3	10	.	.	.
S=C(NNc1ccnc2cc(Cl)ccc12)Nc1ccc(Cl)cc1Cl	71*	7	15	9	92*	28	31	49*
Cc1ccc(C)c(S(=O)(=O)N2CCCOC2CNC(=O)C(=O)NC2CC2)c1 (stereo not drawn)	2	-2	4	-2	10	-5	.	.
